# pEC50, pIC50, pKi: −log10 of the molar value. Entries after “also recorded” stand apart in the source; their conditions may differ. Like-named read-outs stand apart in the source and are kept apart here.
# Key:
# hCB2R [1] = target: T1, hCB2R (Homo sapiens, UniProt P34972); assay: HTRF cAMP assay in CHO cells stably expressing hCB2R; assay type: cell-based; conditions: for Function: hCB2R cAMP assay
# Procedure, shortened: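 Cells stably expressing hCB2R; inhibition of cAMP accumulation read by HTRF. […] Emax expressed as % of the reference full agonist APD371. Means of four or seven independent experiments run in technical replicates.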
# hCB2R [2] = target: T1, hCB2R; assay type: cell-based; conditions: 0.014 to 10 μM, live CHO cells hCB2R vs hCB1R and wt
# hCB1R = hCB1R (Homo sapiens, UniProt P21554); assay: [3H]CP55940 displacement assay, hCB1R CHO membranes; assay type: binding
# Sequence of hCB1R (P21554 whole entry): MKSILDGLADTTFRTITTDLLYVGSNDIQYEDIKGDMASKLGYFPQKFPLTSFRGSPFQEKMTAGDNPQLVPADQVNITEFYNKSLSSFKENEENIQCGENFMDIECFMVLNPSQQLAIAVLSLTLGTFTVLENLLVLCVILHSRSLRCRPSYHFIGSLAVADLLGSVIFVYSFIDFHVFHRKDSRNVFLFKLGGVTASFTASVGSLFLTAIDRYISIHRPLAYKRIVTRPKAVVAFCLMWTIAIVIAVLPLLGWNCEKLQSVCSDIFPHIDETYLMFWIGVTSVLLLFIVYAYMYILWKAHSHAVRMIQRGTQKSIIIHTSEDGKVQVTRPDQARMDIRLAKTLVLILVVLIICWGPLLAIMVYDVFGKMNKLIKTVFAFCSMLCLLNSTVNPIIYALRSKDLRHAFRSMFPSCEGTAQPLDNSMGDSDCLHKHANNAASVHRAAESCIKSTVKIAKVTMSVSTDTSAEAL
# Procedure, shortened: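 Competitive radioligand binding on membranes from CHO cells stably expressing hCB1R. Test compound displaces radioligand, and Ki is derived from that displacement. Selectivity calculated as Ki(CB1R)/Ki(CB2R). Means of at least three independent experiments, each in duplicate.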
# hCB2R [3] = target: T1, hCB2R; assay: [3H]CP55940 displacement assay, hCB2R CHO membranes; assay type: binding; conditions: for pKi: Ki hCB2R, [3H]CP55940 displacement, CHO membranes stably expressing hCB2R; for Selectivity, ratio of Ki (CB1R)/Ki (CB2R): hCB2R over hCB1R
# [4] = target: hCB2R overexpressing CHO cells (Homo sapiens, UniProt P34972); assay: super-resolution confocal imaging, mean fluorescence intensity of labeled CB2R; assay type: cell-based; conditions: 0.8 μM probe, 15 min
# Sequence of hCB2R overexpressing CHO cells (P34972 whole entry): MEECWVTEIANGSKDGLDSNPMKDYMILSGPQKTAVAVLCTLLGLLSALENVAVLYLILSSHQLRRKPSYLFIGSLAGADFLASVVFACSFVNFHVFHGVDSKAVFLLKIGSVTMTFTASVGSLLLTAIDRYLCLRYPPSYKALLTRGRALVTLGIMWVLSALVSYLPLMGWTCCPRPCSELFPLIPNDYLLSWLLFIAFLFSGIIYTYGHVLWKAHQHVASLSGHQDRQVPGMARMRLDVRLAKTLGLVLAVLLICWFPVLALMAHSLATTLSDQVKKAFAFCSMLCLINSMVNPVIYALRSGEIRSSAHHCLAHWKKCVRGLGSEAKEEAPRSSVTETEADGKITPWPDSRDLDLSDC
# Procedure, shortened: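 Live hCB2R-overexpressing CHO cells stained with fluorescent probe plus Hoechst 33342 nuclear counterstain. Cells optically sectioned by confocal laser-scanning microscopy with an Airyscan detector (super-resolution).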
# hCB2R-CHO cells [5] = assay: endocytosis blocking study; assay type: cell-based, human; conditions: pretreatment 30 min with 0.4 M sucrose and 5 μg mL−1 filipin, probe 10 min
# hCB2R-CHO cells [6] = assay: co-staining with LysoTracker, super-resolution confocal microscopy; assay type: cell-based, human; conditions: 15 min
# Procedure, shortened: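 Live hCB2R-overexpressing CHO cells exposed for 15 min to the fluorescent probe together with LysoTracker as lysosome marker. Imaged by super-resolution confocal microscopy and channels merged to assess overlap. Three independent experiments, with five fields examined each.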
# [7] = tested on: primary human macrophages; assay: confocal microscopy of primary human macrophages; assay type: cell-based; conditions: 0.8 μM, 15 min, endogenous CB2R
# hCB2R [8] = target: T1, hCB2R; assay: TR-FRET kinetic binding characterization on HEK293-hCB2R cell membranes
# [9] = normalized to reference full agonist APD371
# [10] = read-out: IC50 (column EC50 or IC50), inverse agonists, HTRF cAMP assay, cells stably expressing hCB2R
# [11] = EC50 (column EC50 or IC50), agonists, HTRF cAMP assay, cells stably expressing hCB2R
# T1 sequence (P34972 whole entry): as above
Molecule,Function (hCB2R [1]),pKi (hCB1R),pKi (hCB2R [3]),"Selectivity, ratio of Ki (CB1R)/Ki (CB2R) (hCB2R [3])",Emax (hCB2R [1]; CHO),further results
"3',6'-DIAMINO-5/6-((3,3-DIETHYL-1-(6-(((1S,2S)-2-(HYDROXYMETHYL)CYCLOPROPYL)METHOXY)-5-(3-METHOXYAZETIDIN-1-YL)PYRIDIN-2-YL)-1,4-DIOXO-8,11-DIOXA-2,5-DIAZATRIDECAN-13-YL)CARBAMOYL)-3-OXO-3H-SPIRO[ISOBENZOFURAN-1,9'-XANTHENE]-4',5'-DISULFONIC ACID [Compound 18]",Inverse agonist,–,–,–,–,Emax (hCB2R [1]; [9]): −26%; pIC50 (hCB2R [1]; [10]): 6.58; selectivity and specificity for hCB2R in flow cytometry (hCB2R [2]): high selectivity even at very high concentrations
"CCC(CC)(NC(=O)c1ccc(C2CC2)c(Cc2ccc(F)cc2)n1)C(=O)NCCOCCNC(=O)OC(C)(C)C [Compound 10a, TERT-BUTYL (2-(2-(2-(5-CYCLOPROPYL-6-(4-FLUOROBENZYL)PICOLINAMIDO)-2-ETHYLBUTANAMIDO)ETHOXY)ETHYL)CARBAMATE]",–,6.08,7.55,30,–,–
"CCC(CC)(NC(=O)c1ccc(C2CC2)c(Cc2ccc(F)cc2)n1)C(=O)NCCOCCOCCNC(=O)OC(C)(C)C [Compound 10b, TERT-BUTYL (1-(5-CYCLOPROPYL-6-(4-FLUOROBENZYL)PYRIDIN-2-YL)-3,3-DIETHYL-1,4-DIOXO-8,11-DIOXA-2,5-DIAZATRIDECAN-13-YL)CARBAMATE]",partial agonist,6.33,8.22,78,83%,pEC50 (hCB2R [1]; [11]): 7.31
"CCC(CC)(NC(=O)c1ccc(C2CC2)c(Cc2ccc(F)cc2)n1)C(=O)NCCOCCOCCOCCNC(=O)OC(C)(C)C [Compound 10c, TERT-BUTYL (1-(5-CYCLOPROPYL-6-(4-FLUOROBENZYL)PYRIDIN-2-YL)-3,3-DIETHYL-1,4-DIOXO-8,11,14-TRIOXA-2,5-DIAZAHEXADECAN-16-YL)CARBAMATE]",–,6.13,7.20,12,–,–
"CCC(CC)(NC(=O)c1ccc(C2CC2)c(Cc2ccc(F)cc2)n1)C(=O)NCCOCCOCCOCCOCCNC(=O)OC(C)(C)C [Compound 10d, TERT-BUTYL (1-(5-CYCLOPROPYL-6-(4-FLUOROBENZYL)PYRIDIN-2-YL)-3,3-DIETHYL-1,4-DIOXO-8,11,14,17-TETRAOXA-2,5-DIAZANONADECAN-19-YL)CARBAMATE]",–,5.83,6.84,10,–,–
"CCC(CC)(NC(=O)c1ccc(N2CC(OC)C2)c(OC[C@H]2C[C@@H]2CO)n1)C(=O)NCCOCCNC(=O)OC(C)(C)C [Compound 11a, TERT-BUTYL (2-(2-(2-ETHYL-2-(6-(((1S,2S)-2-(HYDROXYMETHYL)CYCLOPROPYL)METHOXY)-5-(3-METHOXYAZETIDIN-1-YL)PICOLINAMIDO)BUTANAMIDO)ETHOXY)ETHYL)CARBAMATE]",–,< 5.00,5.69,>4,–,–
"CCC(CC)(NC(=O)c1ccc(N2CC(OC)C2)c(OC[C@H]2C[C@@H]2CO)n1)C(=O)NCCOCCOCCNC(=O)OC(C)(C)C [Compound 11b, TERT-BUTYL (3,3-DIETHYL-1-(6-(((1S,2S)-2-(HYDROXYMETHYL)CYCLOPROPYL)METHOXY)-5-(3-METHOXYAZETIDIN-1-YL)PYRIDIN-2-YL)-1,4-DIOXO-8,11-DIOXA-2,5-DIAZATRIDECAN-13-YL)CARBAMATE]",Inverse agonist,< 5.00,6.97,>94,-63%,pIC50 (hCB2R [1]): 7.06
"CCC(CC)(NC(=O)c1ccc(N2CC(OC)C2)c(OC[C@H]2C[C@@H]2CO)n1)C(=O)NCCOCCOCCOCCNC(=O)OC(C)(C)C [Compound 11c, TERT-BUTYL (3,3-DIETHYL-1-(6-(((1S,2S)-2-(HYDROXYMETHYL)CYCLOPROPYL)METHOXY)-5-(3-METHOXYAZETIDIN-1-YL)PYRIDIN-2-YL)-1,4-DIOXO-8,11,14-TRIOXA-2,5-DIAZAHEXADECAN-16-YL)CARBAMATE]",–,< 5.00,< 5.00,–,–,–
"CCC(CC)(NC(=O)c1ccc(C2CC2)c(Cc2ccc(F)cc2)n1)C(=O)NCCOCCOCCNC(=O)c1ccc2c(c1)C1(OC2=O)c2ccc(N(C)C)cc2[Si](C)(C)c2cc(N(C)C)ccc21 [Compound 13, N-(1-(3,7-BIS(DIMETHYLAMINO)-5,5-DIMETHYL-3'-OXO-3'H,5H-SPIRO[DIBENZO[B,E]SILINE-10,1'-ISOBENZOFURAN]-6'-YL)-13-ETHYL-1,12-DIOXO-5,8-DIOXA-2,11-DIAZAPENTADECAN-13-YL)-5-CYCLOPROPYL-6-(4-FLUOROBENZYL)PICOLINAMIDE]",full agonism; also recorded: Full agonist,–,–,–,127%,pEC50 (hCB2R [1]; [11]): 6.28
"CCC(CC)(NC(=O)c1ccc(C2CC2)c(Cc2ccc(F)cc2)n1)C(=O)NCCOCCOCCNC(=O)c1ccc2c(c1)C(=O)OC21c2ccc(N)c(S(=O)(=O)O)c2Oc2c1ccc(N)c2S(=O)(=O)O [Compound 14, 3',6'-DIAMINO-5-((1-(5-CYCLOPROPYL-6-(4-FLUOROBENZYL)PYRIDIN-2-YL)-3,3-DIETHYL-1,4-DIOXO-8,11-DIOXA-2,5-DIAZATRIDECAN-13-YL)CARBAMOYL)-3-OXO-3H-SPIRO[ISOBENZOFURAN-1,9'-XANTHENE]-4',5'-DISULFONIC ACID]",partial agonism; also recorded: Partial agonist,–,–,–,79%,pEC50 (hCB2R [1]; [11]): 7.11; selectivity and specificity for hCB2R in flow cytometry (hCB2R [2]): high selectivity even at very high concentrations
"CCC(CC)(NC(=O)c1ccc(N2CC(OC)C2)c(OC[C@H]2C[C@@H]2CO)n1)C(=O)NCCOCCOCCNC(=O)c1ccc2c(c1)C1(OC2=O)c2ccc(N(C)C)cc2[Si](C)(C)c2cc(N(C)C)ccc21 [Compound 17, N-(1-(3,7-BIS(DIMETHYLAMINO)-5,5-DIMETHYL-3'-OXO-3'H,5H-SPIRO[DIBENZO[B,E]SILINE-10,1'-ISOBENZOFURAN]-6'-YL)-13-ETHYL-1,12-DIOXO-5,8-DIOXA-2,11-DIAZAPENTADECAN-13-YL)-6-(((1S,2S)-2-(HYDROXYMETHYL)CYCLOPROPYL)METHOXY)-5-(3-METHOXYAZETIDIN-1-YL)PICOLINAMIDE]",Inverse agonist,–,–,–,-29%,pIC50 (hCB2R [1]): 6.89
"N-(1-(3',6'-BIS(DIMETHYLAMINO)-3-OXO-3H-SPIRO[ISOBENZOFURAN-1,9'-XANTHEN]-5/6-YL)-13-ETHYL-1,12-DIOXO-5,8-DIOXA-2,11-DIAZAPENTADECAN-13-YL)-5-CYCLOPROPYL-6-(4-FLUOROBENZYL)PICOLINAMIDE [Compound 12]",partial agonism; also recorded: Partial agonist,–,–,–,–,"Emax (hCB2R [1]; [9]): 80%; pEC50 (hCB2R [1]; read-out: EC50 (column EC50 or IC50), agonists, HTRF cAMP assay, cells stably expressing hCB2R): 7.09; MFI of labeled CB2R in intracellular compartments [4]: 2575 ± 100 MFI; plasma membrane labelling intensity (MFI) of labeled CB2R [4]: 2090 ± 175 MFI; reduction of intracellular staining by endocytosis blockers (hCB2R-CHO cells [5]): 70%; co-localization with LysoTracker (hCB2R-CHO cells [6]): partial overlap but no clear co-localization; distribution pattern in human macrophages [7]: widely distributed within the cell; kinetic binding characterization (hCB2R [8]): fast association and appropriate residence time"
"N-(1-(3',6'-BIS(DIMETHYLAMINO)-3-OXO-3H-SPIRO[ISOBENZOFURAN-1,9'-XANTHEN]-5/6-YL)-13-ETHYL-1,12-DIOXO-5,8-DIOXA-2,11-DIAZAPENTADECAN-13-YL)-6-(((1S,2S)-2-(HYDROXYMETHYL)CYCLOPROPYL)METHOXY)-5-(3-METHOXYAZETIDIN-1-YL)PICOLINAMIDE [Compound 16]",Inverse agonist,–,–,–,–,Emax (hCB2R [1]; [9]): −29%; pIC50 (hCB2R [1]; [10]): 6.94; MFI of labeled CB2R in intracellular compartments [4]: 340 ± 13 MFI; plasma membrane labelling intensity (MFI) of labeled CB2R [4]: 350 ± 4 MFI; reduction of intracellular staining by endocytosis blockers (hCB2R-CHO cells [5]): without affecting; co-localization with LysoTracker (hCB2R-CHO cells [6]): clear co-localization pattern; distribution pattern in human macrophages [7]: mainly localized on cellular membranes and partially in perinuclear dots; kinetic binding characterization (hCB2R [8]): fast association and appropriate residence time

# Source: PMC11485011 (Chemical Science, 2024)
